Target: T1, Glutamate receptor 4 (Homo sapiens, UniProt P48058)
Assay: % potentiation of responses mediated by 100 uM L-glutamate in human transfected HEK293 cells expressing homomeric iGluR4 flip receptors at a dose of 3 uM.
Format: functional, cell-based
Method in brief: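 HEK293 cells stably expressing human iGluR4 flip, as confluent monolayers, loaded 60 min with 20 µM Fluo3-AM in HEPES-buffered saline (5 mM CaCl2, pH 7.1-7.3), then washed. Compound was added 5 min before 100 µM glutamate. Fluorescence was read just before glutamate and 3 min after. Potentiation at 3 µM, the highest dose tested, was expressed relative to 100 µM cyclothiazide (n = 1).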

T1 sequence (P48058 whole entry): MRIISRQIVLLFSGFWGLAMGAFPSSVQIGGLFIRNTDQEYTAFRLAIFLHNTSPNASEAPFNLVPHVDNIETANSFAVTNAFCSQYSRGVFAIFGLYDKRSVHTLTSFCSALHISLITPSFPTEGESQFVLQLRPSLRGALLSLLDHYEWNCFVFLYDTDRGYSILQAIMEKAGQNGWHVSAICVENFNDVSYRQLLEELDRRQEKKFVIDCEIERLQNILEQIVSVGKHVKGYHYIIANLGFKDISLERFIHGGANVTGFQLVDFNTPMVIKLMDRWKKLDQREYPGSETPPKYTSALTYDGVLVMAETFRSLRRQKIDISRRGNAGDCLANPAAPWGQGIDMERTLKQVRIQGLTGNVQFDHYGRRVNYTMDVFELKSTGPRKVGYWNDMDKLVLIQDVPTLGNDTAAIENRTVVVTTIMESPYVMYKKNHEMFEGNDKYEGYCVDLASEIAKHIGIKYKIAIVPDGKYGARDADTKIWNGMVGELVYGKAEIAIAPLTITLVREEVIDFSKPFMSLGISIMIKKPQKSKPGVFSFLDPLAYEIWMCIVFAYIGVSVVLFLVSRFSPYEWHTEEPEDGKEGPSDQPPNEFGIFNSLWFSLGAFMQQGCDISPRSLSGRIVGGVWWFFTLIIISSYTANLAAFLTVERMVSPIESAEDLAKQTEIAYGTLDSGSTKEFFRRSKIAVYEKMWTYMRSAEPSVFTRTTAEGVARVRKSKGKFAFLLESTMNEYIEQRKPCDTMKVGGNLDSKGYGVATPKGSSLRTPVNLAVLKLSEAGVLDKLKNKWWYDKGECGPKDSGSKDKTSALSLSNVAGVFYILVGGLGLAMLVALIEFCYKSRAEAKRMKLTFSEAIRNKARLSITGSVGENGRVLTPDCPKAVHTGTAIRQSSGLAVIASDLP

Potentiation	SMILES
34%	CC(C)S(=O)(=O)N[C@H]1CCC[C@H]1c1ccc(I)cc1
57%	CC(C)S(=O)(=O)N[C@@H]1CCC[C@@H]1c1ccc(F)cc1 (racemic)
5%	CC(C)S(=O)(=O)N[C@H]1CCC[C@H]1c1cc(F)cc(F)c1
0%	CC(CNS(=O)(=O)C(C)C)c1ccccc1 (racemic)
6%	CC(C)S(=O)(=O)N[C@@H]1CCC[C@H]1c1ccccc1
2%	CC(C)S(=O)(=O)N[C@H]1CCC[C@H]1c1ccccc1
2%	CC(C)S(=O)(=O)N[C@@H]1CCC[C@H]1c1ccc(Br)cc1
27%	CC(C)S(=O)(=O)N[C@H]1CCC[C@H]1c1ccc(Br)cc1
48%	CC(C)S(=O)(=O)N[C@@H]1CCC[C@@H]1c1ccccc1 (racemic)
26%	CC(CNS(=O)(=O)C(C)C)c1ccc(Br)cc1 (racemic)
70%	CC(C)S(=O)(=O)N[C@H]1CCC[C@@H]1c1ccccc1 (racemic)
17%	CC(C)S(=O)(=O)N[C@H]1CCC[C@H]1c1ccc(C#N)cc1
12%	CC(C)S(=O)(=O)N[C@@H]1CCC[C@H]1c1ccc(I)cc1

Target: T1, Glutamate receptor 4
Assay: Potentiation of responses mediated by 100 uM L-glutamate in transfected HEK293 cells expressing human homomeric iGluR4 flip receptors.
Format: functional, cell-based
Method in brief: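 Calcium influx was measured in confluent HEK293 cells stably expressing human homomeric iGluR4 flip, loaded 60 min with 20 µM Fluo3-AM in HEPES buffer (pH 7.1-7.3, 5 mM Ca2+). Compound at several concentrations preceded 100 µM glutamate by 5 min. Fluorescence was read before and 3 min after glutamate. Responses were scaled to 100 µM cyclothiazide, and EC50 was taken as the mean of at least three experiments.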

SMILES	EC50
CC(C)S(=O)(=O)N[C@@H]1CCC[C@@H]1c1cc(F)cc(F)c1 (racemic)	281 nM
CC(C)S(=O)(=O)N[C@H]1CCC[C@@H]1c1ccccc1	551 nM
CC(C)S(=O)(=O)N[C@@H]1CCC[C@@H]1c1ccc(C#N)cc1	403 nM
CC(C)S(=O)(=O)N[C@@H]1CCC[C@@H]1c1ccc(F)c(F)c1 (racemic)	1100 nM
CC(C)S(=O)(=O)N[C@@H]1CCC[C@@H]1c1cc(F)cc(F)c1	118 nM
CC(C)S(=O)(=O)N[C@@H]1CCC[C@@H]1c1ccccc1	1740 nM
CC(C)S(=O)(=O)N[C@@H]1CCC[C@@H]1c1ccc([N+](=O)[O-])cc1 (racemic)	190 nM
CC(C)S(=O)(=O)N[C@@H]1CCC[C@@H]1c1cccc(F)c1 (racemic)	621 nM

Now from value to molecule:

EC50	SMILES
22.6 nM	CC(C)S(=O)(=O)N[C@@H]1CCC[C@@H]1c1ccc(I)cc1
247 nM	CC(C)S(=O)(=O)N[C@@H]1CCC[C@@H]1c1ccc(Cl)cc1 (racemic)
93.1 nM	CC(C)S(=O)(=O)N[C@H]1CCC[C@@H]1c1ccc(I)cc1 (racemic)
434 nM	Cc1ccc([C@H]2CCC[C@H]2NS(=O)(=O)C(C)C)cc1 (racemic)
68 nM	CC(C)S(=O)(=O)N[C@@H]1CCC[C@@H]1c1ccc(Br)cc1
130 nM	CC(C)S(=O)(=O)N[C@H]1CCC[C@@H]1c1ccc(Br)cc1 (racemic)
82.1 nM	CC(C)S(=O)(=O)N[C@H]1CCC[C@@H]1c1ccc(Br)cc1
45.8 nM	CC(C)S(=O)(=O)N[C@@H]1CCC[C@@H]1c1ccc(I)cc1 (racemic)
32.8 nM	CC(C)S(=O)(=O)N[C@H]1CCC[C@@H]1c1ccc(I)cc1
147 nM	CC(C)S(=O)(=O)N[C@@H]1CCC[C@@H]1c1ccc(Br)cc1 (racemic)

Source: ChEMBL document CHEMBL1135411, “Design and synthesis of a novel series of 1,2-disubstituted cyclopentanes as small, potent potentiators of 2-amino-3-(3-hydroxy-5-methyl-isoxazol-4-yl)propanoic acid (AMPA) receptors” (J Med Chem, 2002)
